Results reported in publication PMC3448790 (Biochemistry, 2012).
Positions count from the first letter of the chain named. Names may count otherwise. “Also recorded” adds a separate entry of the source. Where a SMILES comes first, the peptide text is derived from it. Bridges are numbered along the chain shown (N, C = ends). Where no end group is shown, it is not given here.

Legend:
[1] = test system: human erythrocyte ghosts; assay: Ektacytometry of resealed ghosts; format: cell-based; details: 6 or 15 μM cyclic peptide resealed; elongation index vs shear stress
Procedure, shortened: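 Washed human red cells from ACD-anticoagulated volunteer blood, with buffy coat and plasma removed, were suspended in PBS/5 mM glucose/2 mM MgCl2 with cyclized test peptide or without (control). Cells were flash-frozen in liquid N2 for 40 s, thawed at room temperature, then resealed 45 min at 37°C. Ghosts were washed in PBS/glucose/0.5% BSA and assessed by ektacytometry as elongation index under gradually increasing shear stress.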

[2] = test system: human erythrocyte ghosts; assay: Peptide resealing into red cells, morphology by light microscopy; format: cell-based; details: peptide 0, 6, 12 or 30 μM resealed 45 min at 37°C; 100x oil immersion
[3] = test system: GST-D3D4-ankyrin; assay: His-tag pull-down on Co2+-NTA agarose, bound GST-D3D4-ankyrin by GST activity; format: binding, human; details: immobilized cdB3 variants, pH 8.0, n=2
Procedure, shortened: (§1)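 His6-tagged cdB3 (wild type or loop-deletion mutant) and GST-D3D4 ankyrin (wild type or charge-reversal mutant) were expressed in E. coli BL21(DE3)pLysS and purified. cdB3 was incubated at 4°C with increasing GST-ankyrin in pH 8.0 phosphate/KCl/imidazole buffer with 10% sucrose, 1 mg/ml BSA and PMSF. Complexes were captured on Co2+-NTA beads for 2 h, washed 3x and eluted with 250 mM imidazole. Equal cdB3 loading was checked by anti-cdB3 blot, and bound ankyrin was quantified by GST activity.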

[4] = biological target: the molecule itself; assay: AUC
[5] = test system: GST-ankyrin; format: binding, human; details: GST-ankyrin 1 μM on glutathione-beads; cdB3 or mutant 1 μM; anti-cdB3 antibody
Procedure, shortened: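 Purified GST-ankyrin was immobilized on glutathione beads and incubated 2 h with His6-tagged wild-type or mutant cdB3 expressed in E. coli. Beads were washed 3x with binding buffer, and captured cdB3 was quantified by dot blot with a locally prepared polyclonal anti-cdB3 antibody.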

[6] = test system: cdB3; assay: Binding of native or mutated GST-D3D4 ankyrin to His-tagged cdB3; design: species or system human; details: GST activity, n=2
Procedure, shortened: as §1

[7] = biological target: T1, GST-D3D4-ankyrin (GST fusion construct of the D3D4 domain of ankyrin), wild type (human, UniProt P16157 402-827); assay: pull-down
T1 sequence: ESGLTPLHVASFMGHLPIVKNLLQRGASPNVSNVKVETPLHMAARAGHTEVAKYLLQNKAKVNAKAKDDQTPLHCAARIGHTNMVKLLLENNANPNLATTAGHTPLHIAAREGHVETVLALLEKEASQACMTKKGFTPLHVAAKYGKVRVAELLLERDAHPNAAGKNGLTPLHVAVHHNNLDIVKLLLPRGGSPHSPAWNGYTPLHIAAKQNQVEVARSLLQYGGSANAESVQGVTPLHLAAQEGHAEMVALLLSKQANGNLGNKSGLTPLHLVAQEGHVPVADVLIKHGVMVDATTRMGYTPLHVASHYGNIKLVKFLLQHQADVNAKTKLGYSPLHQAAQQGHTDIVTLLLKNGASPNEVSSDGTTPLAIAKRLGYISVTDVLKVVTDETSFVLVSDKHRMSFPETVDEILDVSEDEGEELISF

[8] = test system: GST-D3D4-ankyrin; format: binding, human; details: increasing concentrations of GST-D3D4-ankyrin; anti-ankyrin polyclonal antibodies
[9] = test system: glyceraldehyde-3-phosphate dehydrogenase (GAPDH); details: 2 μg/mL GAPDH, 2 min at room temperature, pH 7.0; 10 mM imidazole acetate; absorbance change at 340 nm
[10] = biological target: T1, GST-D3D4-ankyrin (GST fusion construct …); assay: pull-down; remark: listed apart in the source

## CSCC[C@@H]1NC(=O)[C@H](C(C)C)NC(=O)[C@H](CC(C)C)NC(=O)[C@H](CCC(=O)O)NC(=O)[C@@H](N)CSSC[C@@H](C(=O)O)NC(=O)[C@H](CC(C)C)NC(=O)[C@H](CCC(=O)O)NC(=O)[C@H](CCC(N)=O)NC(=O)[C@H](CC(N)=O)NC(=O)[C@H](CCCCN)NC(=O)[C@H](CCC(=O)O)NC(=O)[C@H](CC(=O)O)NC1=O [cyclized peptide] (HELM PEPTIDE1{C.E.L.V.M.D.E.K.N.Q.E.L.C}$PEPTIDE1,PEPTIDE1,1:R3-13:R3$$$V2.0; N-terminus and C-terminus assumed)
[1]
  effect on membrane deformability (in words): compromised membrane deformability
[2]
  effect on red cell membrane morphology (in words): membrane blebbing and a gradual decrease in membrane surface area; also recorded: extensive vesiculation at higher peptide concentrations

B1: double loop deleted (ΔL1 + ΔL2) cdB3: combination of loop 1 and loop 2 deletion mutant (protein)
chain: MEELQDDYEDMMEENLEQEEYEDPDIPESQMEEPAAHDTEATATDYHTTSHPGTHKVYVELQGGRWMEAARWVQLEENLGENGAWGRPHLSHLTFWSLLELRRVFTKGTVLLDLQETSLAGVANQLLDRFIFEDQIRPQDREELLRALLLKHSHAGELEALGGVKGGQPLLPQHSSLETQLFCEQGDGGTEGHSPSGILEKIPPDSEATLVLVGRADFLEQPVLGFVRLQEAAELEAVELPVPIRFLFVLLGPEAPHIDYTQLGRAAATLMSERVFRIDAYMAQSRGELLHSLEGFLDCSLVLPPTDAPSEQALLSLVPVQRELLRRRYQSSPAKPDSSFYKGLDLNGGPDDPLQQTGQLF
modifications: left off: His6, C-terminal, kept
[3]
  affinity for GST-ankyrin (in words): no affinity could be detected

B2: ΔL2 cdb3: mutant cdB3 with a diglycine bridge in place of loop 2 (residues 175–185) (protein)
chain: MEELQDDYEDMMEENLEQEEYEDPDIPESQMEEPAAHDTEATATDYHTTSHPGTHKVYVELQELVMDEKNQELRWMEAARWVQLEENLGENGAWGRPHLSHLTFWSLLELRRVFTKGTVLLDLQETSLAGVANQLLDRFIFEDQIRPQDREELLRALLLKHSHAGELEALGGVKGGQPLLPQHSSLETQLFCEQGDGGTEGHSPSGILEKIPPDSEATLVLVGRADFLEQPVLGFVRLQEAAELEAVELPVPIRFLFVLLGPEAPHIDYTQLGRAAATLMSERVFRIDAYMAQSRGELLHSLEGFLDCSLVLPPTDAPSEQALLSLVPVQRELLRRRYQSSPAKPDSSFYKGLDLNGGPDDPLQQTGQLF
modifications: left off: His6, C-terminal, kept
[3]
  affinity for GST-ankyrin (in words): no affinity could be detected

B3: cdB3 ΔL1 (cdB3 with loop 1, residues 63–73, replaced by a diglycine bridge) (domain or fragment, human)
chain: MEELQDDYEDMMEENLEQEEYEDPDIPESQMEEPAAHDTEATATDYHTTSHPGTHKVYVELQGGRWMEAARWVQLEENLGENGAWGRPHLSHLTFWSLLELRRVFTKGTVLLDLQETSLAGVANQLLDRFIFEDQIRPQDREELLRALLLKHSHAGELEALGGVKPAVLTRSGDPSQPLLPQHSSLETQLFCEQGDGGTEGHSPSGILEKIPPDSEATLVLVGRADFLEQPVLGFVRLQEAAELEAVELPVPIRFLFVLLGPEAPHIDYTQLGRAAATLMSERVFRIDAYMAQSRGELLHSLEGFLDCSLVLPPTDAPSEQALLSLVPVQRELLRRRYQSSPAKPDSSFYKGLDLNGGPDDPLQQTGQLF
[4]
  stoichiometry N: 2

B4: cdB3 ΔL1: mutant cdB3 with loop 1 (residues 63–73) replaced by a diglycine bridge (protein)
chain: B3 chain
modifications: left off: His6, C-terminal, kept
[5]
  affinity for immobilized GST-ankyrin by dot blot (in words): no affinity for ankyrin

B5: mutated ankyrin: D3D4 domain of ankyrin with the four mutations N601D, K611E, E645K, and Q634E (protein)
chain: T1 sequence with N200D, K210E, Q233E, E244K
modifications: left off: GST, end not stated, kept
[6]; N601D, K611E, Q634E, E645K mutant
  affinity of mutated ankyrin for cdB3 (in words): unable to bind cdB3

B6: Wild-type ankyrin: GST fusion construct of the D3D4 domain of ankyrin (protein)
chain: T1 sequence
modifications: left off: GST, end not stated, kept
[6]; read-out: apparent dissociation constant of ankyrin for cdB3
  Kd: ~0.4 µM

B7: cytoplasmic domain of band 3 (cdB3), wild type, with COOH-terminal His6-tag (domain or fragment, human)
chain: MEELQDDYEDMMEENLEQEEYEDPDIPESQMEEPAAHDTEATATDYHTTSHPGTHKVYVELQELVMDEKNQELRWMEAARWVQLEENLGENGAWGRPHLSHLTFWSLLELRRVFTKGTVLLDLQETSLAGVANQLLDRFIFEDQIRPQDREELLRALLLKHSHAGELEALGGVKPAVLTRSGDPSQPLLPQHSSLETQLFCEQGDGGTEGHSPSGILEKIPPDSEATLVLVGRADFLEQPVLGFVRLQEAAELEAVELPVPIRFLFVLLGPEAPHIDYTQLGRAAATLMSERVFRIDAYMAQSRGELLHSLEGFLDCSLVLPPTDAPSEQALLSLVPVQRELLRRRYQSSPAKPDSSFYKGLDLNGGPDDPLQQTGQLF
[7]
  Kd: ~0.4 µM

B8: native cdB3: cytoplasmic domain of band 3 (protein)
chain: B7 chain
modifications: left off: His6, C-terminal, kept
[8]
  GST-ankyrin binding by dot blot (in words): usual prominent binding
[5]
  affinity for immobilized GST-ankyrin by dot blot (in words): strong affinity
[9]
  inhibition of GAPDH: 90%

## CELVMDEKNQELC [linear loop 1 peptide (residues 63–73 of cdB3 with a cysteine at each end, reduced)]
[10]
  IC50: 55 µM

## CELVMDEKNQELC (disulfide 1-13) [cyclized loop 1 peptide (residues 63–73 of cdB3 with a cysteine at each end, disulfide-bonded)]
[10]
  IC50: ~15 µM
